Experimental data as given in ChEMBL document CHEMBL4330063, “New naphthopyran analogues of LY290181 as potential tumor vascular-disrupting agents” (Eur J Med Chem, 2019).
The source made the active and inactive calls. No cut-off for these calls is given here.

Key:
Chorioallantoic membrane [1] = assay: Antiangiogenic activity in Leghorn chicken embryo chorioallantoic membrane assessed as effect on blood vessel length at 2.5 nmol after 6 hrs by light microscopic analysis; type: functional, tissue-based; conditions: Gallus gallus
Method in brief: (§1)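 Fertilized chicken eggs, CAM assay. Compound was applied topically into a small silicon foil ring placed on the CAM. The membrane and its extraembryonal blood vessels were monitored over 24 h, with observations at 6 h and 24 h post application.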

Chorioallantoic membrane [2] = assay: Antiangiogenic activity in Leghorn chicken embryo chorioallantoic membrane assessed as induction of corrosion at 2.5 nmol after 24 hrs by light microscopic analysis; type: functional, tissue-based; conditions: Gallus gallus; method in brief: as §1
Chorioallantoic membrane [3] = assay: Antiangiogenic activity in Leghorn chicken embryo chorioallantoic membrane assessed as induction of hemorrhages at 2.5 nmol after 24 hrs by light microscopic analysis; type: functional, tissue-based; conditions: Gallus gallus; method in brief: as §1
Chorioallantoic membrane [4] = assay: Antiangiogenic activity in Leghorn chicken embryo chorioallantoic membrane assessed as disruption of bigger blood vessels at 2.5 nmol after 6 hrs by light microscopic analysis; type: functional, tissue-based; conditions: Gallus gallus; method in brief: as §1
Chorioallantoic membrane [5] = assay: Antiangiogenic activity in Leghorn chicken embryo chorioallantoic membrane assessed as reduction in blood vessel area at 2.5 nmol after 6 hrs by light microscopic analysis relative to control; type: functional, tissue-based; conditions: Gallus gallus
Method in brief: (§2)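 The CAM assay was run with topical application into a silicon foil ring atop the CAM of fertilized chicken eggs. Area covered by blood vessels was quantified by fractal analysis relative to control.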

Chorioallantoic membrane [6] = assay: Antiangiogenic activity in Leghorn chicken embryo chorioallantoic membrane assessed as induction of irritation at 5 nmol after 6 to 24 hrs by light microscopic analysis; type: functional, tissue-based; conditions: Gallus gallus; method in brief: as §1
Tubulin = Tubulin (Sus scrofa, UniProt P02554+P02550); assay: Inhibition of porcine brain tubulin polymerization after 2 hrs
Chorioallantoic membrane [7] = assay: Antiangiogenic activity in Leghorn chicken embryo chorioallantoic membrane assessed as induction of contraction at 5 nmol after 6 to 24 hrs by light microscopic analysis; type: functional, tissue-based; conditions: Gallus gallus; method in brief: as §1
HT-29 [8] = assay: Cell cycle arrest in human HT-29 cells assessed as accumulation of cells at S phase at 350 nM after 24 hrs by propidium iodide staining-based flow cytometric analysis (reference value: 12.3 +/- 0.4%); type: functional
HT-29 [9] = assay: Cell cycle arrest in human HT-29 cells assessed as accumulation of cells at G2/M phase after 24 hrs by propidium iodide staining-based flow cytometric analysis; type: functional
HT-29 [10] = assay: Cell cycle arrest in human HT-29 cells assessed as accumulation of cells at sub G1 phase at 100 nM after 24 hrs by propidium iodide staining-based flow cytometric analysis (reference value: 1.2 +/- 0.3%); type: functional
518A2 [11] = assay: Effect on F-actin in human 518A2 cells assessed as thick stress fibers formation at 100 nM after 3 hrs by DAPI staining-based fluorescence microscopic analysis; type: cell-based
Method in brief: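 518A2 melanoma cells were treated with 100 nM for 3 h. Filamentous actin was fluorescence-labelled, nuclei were counterstained with DAPI, and the cells were imaged by fluorescence microscopy. Images come from two independent experiments.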

HT-29 [12] = assay: Cell cycle arrest in human HT-29 cells assessed as accumulation of cells at sub G1 phase at 250 nM after 24 hrs by propidium iodide staining-based flow cytometric analysis (reference value: 1.2 +/- 0.3%); type: functional
518A2 [13] = assay: Induction of apoptosis in human 518A2 cells at 100 nM after 24 hrs by TUNEL assay relative to control; type: functional
HT-29 [14] = assay: Cell cycle arrest in human HT-29 cells assessed as accumulation of cells at G1 phase at 250 nM after 24 hrs by propidium iodide staining-based flow cytometric analysis (reference value: 75.1 +/- 1.1%); type: functional
[15] = Antiproliferative activity against human KB-V1/Vbl cells after 72 hrs by MTT assay; type: functional, cell-based
Method in brief: (§3)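 MTT read-out after 72 h of continuous exposure. Viability is expressed as percentage of viable cells relative to untreated controls. IC50 comes from dose-response curves. Values are means±SD of four independent experiments (two for some entries). DMSO was below 1%, with vehicle controls at equal DMSO. Precipitation was excluded spectrometrically and microscopically.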

518A2 [16] = assay: Induction of apoptosis in human 518A2 cells assessed as accumulation at subG1 phase; type: functional, cell-based
[17] = Antiproliferative activity against human MCF7/Topo cells after 72 hrs by MTT assay; type: functional, cell-based; method in brief: as §3
HT-29 [18] = assay: Cell cycle arrest in human HT-29 cells assessed as accumulation of cells at G1 phase at 350 nM after 24 hrs by propidium iodide staining-based flow cytometric analysis (reference value: 75.1 +/- 1.1%); type: functional
HT-29 [19] = assay: Cell cycle arrest in human HT-29 cells assessed as accumulation of cells at G2/M phase at 100 nM after 24 hrs by propidium iodide staining-based flow cytometric analysis (reference value: 11.4 +/- 1.4%); type: functional
A2780 = assay: Antiproliferative activity against human A2780 cells after 72 hrs by SRB assay; type: functional, cell-based; conditions: A2780, 72 h
Method in brief: (§4)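 Ovarian A2780 and cisplatin-resistant A2780cis cells were exposed for 72 h and stained with SRB. IC50 comes from dose-response curves, as means±SD of three independent experiments. Final DMSO was below 1%, with matched vehicle controls.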

[20] = Antiproliferative activity against human A2780cis cells after 72 hrs by SRB assay; type: functional, cell-based; method in brief: as §4
HT-29 [21] = assay: Cell cycle arrest in human HT-29 cells assessed as accumulation of cells at S phase at 250 nM after 24 hrs by propidium iodide staining-based flow cytometric analysis (reference value: 12.3 +/- 0.4%); type: functional
EA.hy 926 [22] = assay: Cytotoxicity against human EAhy926 cells at 100 nM after 24 hrs by MTT assay relative to control; type: cell-based; conditions: ea.hy 926, 24 h, 0.1 µM
Chorioallantoic membrane [23] = assay: Antiangiogenic activity in Leghorn chicken embryo chorioallantoic membrane assessed as reduction in blood vessel area at 5 nmol after 6 hrs by light microscopic analysis relative to control; type: functional, tissue-based; design: scale not given: the % may be the effect or the level left; conditions: Gallus gallus; method in brief: as §2
PANC-1 = assay: Antiproliferative activity against human PANC1 cells after 72 hrs by MTT assay; type: functional, cell-based; conditions: PANC-1, 72 h; method in brief: as §3
HT-29 [24] = assay: Cell cycle arrest in human HT-29 cells assessed as accumulation of cells at sub G1 phase at 350 nM after 24 hrs by propidium iodide staining-based flow cytometric analysis (reference value: 1.2 +/- 0.3%); type: functional
HT-29 [25] = assay: Cell cycle arrest in human HT-29 cells assessed as accumulation of cells at G2/M phase at 250 nM after 24 hrs by propidium iodide staining-based flow cytometric analysis (reference value: 11.4 +/- 1.4%); type: functional
Tubulin (Homo sapiens) = Tubulin (Homo sapiens) (UniProt P68371+Q9H4B7+P0DPH7+P68366+Q13509+Q71U36+P04350+Q3ZCM7+P07437+P68363+Q9BQE3+Q6PEY2+Q13885+Q9BVA1+Q9BUF5); assay: Induction of microtubule disruption in human 518A2 cells at 100 nM after 3 hrs by DAPI staining-based fluorescence microscopic analysis; type: cell-based
Method in brief: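 Microtubule organization in 518A2 melanoma cells was checked by tubulin immunofluorescence staining after 3 h exposure to 100 nM, with DAPI as the nuclear counterstain. Images come from two independent experiments.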

EA.hy 926 [26] = assay: Antiangiogenic activity against human EAhy926 cells assessed as inhibition of tube formation on matrigel at 100 nM after 24 hrs by light microscopic analysis; type: functional, cell-based
Method in brief: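 Ea.Hy926 endothelial hybrid cells were seeded on matrigel with compound and examined for tubular/cord-like network formation versus untreated controls. Viability under the same conditions was checked in parallel by MTT to exclude cytotoxic effects.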

EA.hy 926 [27] = assay: Antiproliferative activity against human EAhy926 cells after 72 hrs by MTT assay; type: functional, cell-based; conditions: EA.hy 926, 72 h; method in brief: as §3
DLD-1 = assay: Antiproliferative activity against human DLD1 cells after 72 hrs by MTT assay; type: functional, cell-based; conditions: DLD-1, 72 h; method in brief: as §3
518A2 [28] = assay: Antiproliferative activity against human 518A2 cells after 72 hrs by MTT assay; type: functional, cell-based; conditions: for IC50: 518A2, 72 h; method in brief: as §3
[29] = Toxicity in human A2780 cells xenografted nude mouse at 30 mg/kg administered on every other day and measured after 24 hrs; type: organism-based; conditions: in vivo
HT-29 [30] = assay: Cell cycle arrest in human HT-29 cells assessed as accumulation of cells at G2/M phase at 350 nM after 24 hrs by propidium iodide staining-based flow cytometric analysis (reference value: 11.4 +/- 1.4%); type: functional
Chorioallantoic membrane [31] = assay: Antiangiogenic activity in Leghorn chicken embryo chorioallantoic membrane assessed as induction of hemorrhages at 5 nmol after 6 hrs by light microscopic analysis; type: functional, tissue-based; conditions: Gallus gallus; method in brief: as §1
HCT-116 = assay: Antiproliferative activity against human HCT116 cells after 72 hrs by MTT assay; type: functional, cell-based; conditions: HCT-116, 72 h; method in brief: as §3
HT-29 [32] = assay: Cell cycle arrest in human HT-29 cells assessed as accumulation of cells at G1 phase at 100 nM after 24 hrs by propidium iodide staining-based flow cytometric analysis (reference value: 75.1 +/- 1.1%); type: functional
HT-29 [33] = assay: Cell cycle arrest in human HT-29 cells assessed as accumulation of cells at S phase at 100 nM after 24 hrs by propidium iodide staining-based flow cytometric analysis (reference value: 12.3 +/- 0.4%); type: functional
Chorioallantoic membrane [34] = assay: Antiangiogenic activity in Leghorn chicken embryo chorioallantoic membrane assessed as reduction in size of main blood vessels at 5 nmol after 6 hrs by light microscopic analysis; type: functional, tissue-based; conditions: Gallus gallus; method in brief: as §1
518A2 [35] = assay: Antimigratory activity against human 518A2 cells at 50 nM after 48 hrs by wound healing assay; type: functional, cell-based
HT-29 [36] = assay: Antiproliferative activity against human HT-29 cells after 72 hrs by MTT assay; type: functional, cell-based; conditions: HT-29, 72 h; method in brief: as §3
518A2 [37] = assay: Induction of cell cycle arrest in human 518A2 cells; type: functional, cell-based
Chorioallantoic membrane [38] = assay: Antiangiogenic activity in Leghorn chicken embryo chorioallantoic membrane assessed as effect on blood vessel length at 5 nmol after 6 hrs by light microscopic analysis; type: functional, tissue-based; conditions: Gallus gallus; method in brief: as §1
[39] = Solubility in tween80/ethanol (1:1) solution; type: physicochemical

COc1ccc(/C=C\c2cc(OC)c(OC)c(OC)c2)cc1O
Activity (Chorioallantoic membrane [1]): Active | Activity (Chorioallantoic membrane [2]): Active | Activity (Chorioallantoic membrane [3]): Active | Activity (Chorioallantoic membrane [4]): Active | Activity (Chorioallantoic membrane [5]): Active

COc1c(Br)cc(C2C(C#N)=C(N)Oc3c2ccc2ccccc32)cc1Br (configuration not stated)
Activity (Chorioallantoic membrane [6]): Active | I50 (Tubulin): 13 µM | Activity (Chorioallantoic membrane [7]): Active | Activity (HT-29 [8]): 10.6% | Activity (HT-29 [9]): Dose-dependent effect | Activity (HT-29 [10]): 2.7% | Activity (518A2 [11]): Active | Activity (HT-29 [12]): 4.4% | Activity (518A2 [13]): 46.5% | Activity (HT-29 [14]): 26.8% | IC50 [15]: 33.4 nM | Activity (518A2 [16]): Active | IC50 [17]: 24.8 nM | Activity (HT-29 [18]): 19.9% | Activity (HT-29 [19]): 26.1% | IC50 (A2780): 12.1 nM | IC50 [20]: 15.8 nM | Activity (HT-29 [21]): 13.9% | Activity (EA.hy 926 [22]): > 68% | Activity (Chorioallantoic membrane [23]): 45% | IC50 (PANC-1): 14.7 nM | Activity (HT-29 [24]): 5.3% | Activity (HT-29 [25]): 55% | Activity (Tubulin (Homo sapiens)): Active | Activity (EA.hy 926 [26]): Active | IC50 (EA.hy 926 [27]): 15.9 nM | IC50 (DLD-1): 39.5 nM | Activity (518A2 [28]): Dose-dependent effect | IC50 (518A2 [28]): 24.4 nM | Activity [29]: Toxic | Activity (HT-29 [30]): 64.3% | Activity (Chorioallantoic membrane [31]): inactive | IC50 (HCT-116): 19.1 nM | Activity (HT-29 [32]): 51.8% | Activity (HT-29 [33]): 19.4% | Activity (Chorioallantoic membrane [34]): Active | Activity (518A2 [35]): Active | IC50 (HT-29 [36]): 52.1 nM | Activity (518A2 [37]): inactive | Activity (Chorioallantoic membrane [38]): Active

COc1c(Cl)cc(C2C(C#N)=C(N)Oc3c2ccc2ccccc32)cc1Cl (configuration not stated)
IC50 [15]: 30.2 nM | IC50 [17]: 29.9 nM | IC50 (A2780): 16.7 nM | IC50 [20]: 19.2 nM | IC50 (PANC-1): 27.9 nM | solubility [39]: Insoluble | IC50 (EA.hy 926 [27]): 32.6 nM | IC50 (DLD-1): 59 nM | Activity (518A2 [28]): Dose-dependent effect | IC50 (518A2 [28]): 44.6 nM | IC50 (HCT-116): 69.2 nM | IC50 (HT-29 [36]): 103 nM
